Here are results for one compound from ChEMBL document CHEMBL2331117 (J Med Chem, 2013).

In brackets after ≈: the same amount, converted by molar mass.

Series [1] can be described thus: AUC (0 to infinity) in CD rat at 3 mg/kg, po. The series is classed as ADME, organism-based. Details: time infinity, dose 3 mg/kg, route oral. The following applies: plasma. Put shortly: (§1)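 Single-dose PK: female athymic nude mice (10 mg/kg), female CD rats and male beagle dogs (3 mg/kg), male cynomolgus monkeys (3 mg/kg), given iv and by oral gavage. Solution in EPW (5% ethanol/45% PEG400/water), with 1:2 HCl (m/m) for mouse, rat and dog and 1:1.5 HCl (m/m) for monkey. Plasma levels followed over 24 h.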

Series [2] deals with Mus musculus. The series is described as follows: In vivo inhibition of mTORC2-mediated phosphorylation of AKT at […] in human MCF7 cells xenografted into athymic nude mouse at 100 mg/kg, po after 1 hr by Western blotting analysis relative to control. The series is classed as functional. The following applies: MCF7, 1 h. The method, boiled down:
(§2)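 MCF-7 cells (DMEM, 10% FBS) were implanted subcutaneously at 5 × 10^6 cells in 50% cold HBSS/50% growth-factor-reduced matrigel into the hindflank of 5−8 week old female nude mice. At tumor size 40−150 mg, mice received a single oral dose of 100 mg/kg. Tumor lysates were pooled per group. Phospho-AKT (S473, T308), p70S6K (T389), S6 (S240/244) and 4E-BP1 (T37/46) were measured by Western blot normalized to α-tubulin.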

Series [3] in a line: Clearance in athymic nude mouse at 10 mg/kg, iv. The settings on record: in vivo. Details: dose 10 mg/kg, route intravenous. Type of series: ADME, organism-based. Put shortly: as §1
Series [4] concerns the target DNA-dependent protein kinase catalytic subunit (Homo sapiens, UniProt P78527). The experiment in a line: Inhibition of DNA-PK (unknown origin).
In series [5] the target is Phosphatidylinositol 4,5-bisphosphate 3-kinase catalytic subunit alpha isoform (Homo sapiens, UniProt P42336). The experiment in a line: Inhibition of PI3Kalpha (unknown origin). The method, boiled down:
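PI3Kα activity was read as the percentage of ATP consumed, by luciferase–luciferin chemiluminescence (Kinase-Glo). The reaction ran about 2 h at ambient temperature, with ATP consumption kept to 40–60%. Values are the mean of n ≥ 2.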

For series [6], the system named is Mus musculus. The series is described as follows: Toxicity in athymic nude mouse assessed as body weight loss at 100 mg/kg, po relative to control. The series is classed as organism-based. Details: dose 100 mg/kg, route oral. The settings on record: in vivo.
The nature of series [7]: Kinetic solubility of the compound. Type of series: physicochemical. The settings on record: read-out: Kinetic_solubility.
For series [8], the system named is Mus musculus. The experiment in a line: In vivo inhibition of mTORC1-mediated phosphorylation of 4EBP1 at ([…]) in human MCF7 cells xenografted into athymic nude mouse at 100 mg/kg, po after 1 hr by Western blotting analysis relative to control. Type of series: functional. The settings on record: MCF7, 1 h.
The nature of series [9]: Plasma concentration in athymic mouse plasma xenografted with human MCF7 cells at 100 mg/kg, po after 4 hrs. Type of series: ADME, organism-based. Details: dose 100 mg/kg, route oral. The method, boiled down: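 MCF-7 cells (5 × 10^6 in 50% cold HBSS/50% growth-factor-reduced Matrigel) implanted subcutaneously in the hindflank of 5−8-week-old female nude mice. When tumors reached 40−150 mg, mice received a single oral dose. Plasma exposure was measured after dosing, and scheduled takedown was at 4 h.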

Series [10] relates to Mus musculus. The experiment in a line: In vivo inhibition of mTORC1-mediated phosphorylation of pS6 at (serine 240/244) in human MCF7 cells xenografted into athymic nude mouse at 100 mg/kg, po after 16 hrs by Western blotting analysis relative to control. Type of series: functional. The following applies: MCF7, 16 h. Put shortly: as §2
Series [11] has as its system Mus musculus. The series is described as follows: In vivo inhibition of mTORC1-mediated phosphorylation of p70S6K at […] in human MCF7 cells xenografted into athymic nude mouse at 100 mg/kg, po after 24 hrs by Western blotting analysis relative to control. The series is classed as functional. The following applies: MCF7, 24 h. Put shortly: as §2
For series [12], the system named is Mus musculus. The experiment in a line: In vivo inhibition of mTORC1-mediated phosphorylation of pS6 at (serine 240/244) in human PC3 cells xenografted into athymic nude mouse at 100 mg/kg, po after 16 hrs by Western blotting analysis relative to control. The settings on record: PC-3, 16 h. Type of series: functional. The method, boiled down:
(§3)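 PC-3 cells grown in DMEM with 20% FBS were implanted subcutaneously at 3 × 10^6 cells in ice-cold HBSS into the hindflank of 5−8 week old male nude mice. At tumor size 200−500 mg, mice received a single oral dose of 100 mg/kg. Plasma and tumors were collected at 1, 4, 8, 16, 24 and 32 h. Tumor lysates from each group (n = 5) were pooled. Phospho-proteins were quantified by Western blot and normalized to α-tubulin.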

Series [13] has as its system Mus musculus. The experiment in a line: In vivo inhibition of mTORC2-mediated phosphorylation of AKT at […] in human PC3 cells xenografted into athymic nude mouse at 100 mg/kg, po after 16 hrs by Western blotting analysis relative to control. Type of series: functional. The settings on record: PC-3, 16 h. Put shortly: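 Human PC-3 cells were implanted subcutaneously into the hindflank of male nude mice aged 5−8 weeks, at 3 × 10^6 cells (passages 10−14, >95% viability) in ice-cold HBSS. At a tumor size of 200−500 mg, mice got one oral 100 mg/kg dose. Tumors were taken at 1, 4, 8, 16, 24 and 32 h. Lysates (n = 5 per group) were pooled, and phospho-AKT (T308) was read by Western blot, normalized to α-tubulin.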

Series [14] deals with Mus musculus. The experiment in a line: In vivo inhibition of mTOR1-mediated phosphorylation of p70S6K at […] in human PC3 cells xenografted into athymic nude mouse at 100 mg/kg, po after 8 hrs by Western blotting analysis relative to control. The series is classed as functional. The settings on record: PC-3, 8 h. Put shortly: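 PC-3 cells (3 × 10⁶, passages 10–14, in ice-cold HBSS) were implanted sc in 5–8 week old male nude mice. Tumors of 200–500 mg received a single oral 100 mg/kg dose. Plasma and tumor were collected at 1, 4, 8, 16, 24 and 32 h and homogenized in buffer. Lysates were pooled per group (n = 5), and phospho-proteins were measured by Western blot normalized to α-tubulin.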

Series [15] deals with Phosphatidylinositol 4,5-bisphosphate 3-kinase catalytic subunit delta isoform (Homo sapiens, UniProt O00329). The experiment in a line: Inhibition of PI3Kdelta (unknown origin).
Phosphatidylinositol 4,5-bisphosphate 3-kinase catalytic subunit delta isoform, sequence (O00329 whole entry, canonical isoform): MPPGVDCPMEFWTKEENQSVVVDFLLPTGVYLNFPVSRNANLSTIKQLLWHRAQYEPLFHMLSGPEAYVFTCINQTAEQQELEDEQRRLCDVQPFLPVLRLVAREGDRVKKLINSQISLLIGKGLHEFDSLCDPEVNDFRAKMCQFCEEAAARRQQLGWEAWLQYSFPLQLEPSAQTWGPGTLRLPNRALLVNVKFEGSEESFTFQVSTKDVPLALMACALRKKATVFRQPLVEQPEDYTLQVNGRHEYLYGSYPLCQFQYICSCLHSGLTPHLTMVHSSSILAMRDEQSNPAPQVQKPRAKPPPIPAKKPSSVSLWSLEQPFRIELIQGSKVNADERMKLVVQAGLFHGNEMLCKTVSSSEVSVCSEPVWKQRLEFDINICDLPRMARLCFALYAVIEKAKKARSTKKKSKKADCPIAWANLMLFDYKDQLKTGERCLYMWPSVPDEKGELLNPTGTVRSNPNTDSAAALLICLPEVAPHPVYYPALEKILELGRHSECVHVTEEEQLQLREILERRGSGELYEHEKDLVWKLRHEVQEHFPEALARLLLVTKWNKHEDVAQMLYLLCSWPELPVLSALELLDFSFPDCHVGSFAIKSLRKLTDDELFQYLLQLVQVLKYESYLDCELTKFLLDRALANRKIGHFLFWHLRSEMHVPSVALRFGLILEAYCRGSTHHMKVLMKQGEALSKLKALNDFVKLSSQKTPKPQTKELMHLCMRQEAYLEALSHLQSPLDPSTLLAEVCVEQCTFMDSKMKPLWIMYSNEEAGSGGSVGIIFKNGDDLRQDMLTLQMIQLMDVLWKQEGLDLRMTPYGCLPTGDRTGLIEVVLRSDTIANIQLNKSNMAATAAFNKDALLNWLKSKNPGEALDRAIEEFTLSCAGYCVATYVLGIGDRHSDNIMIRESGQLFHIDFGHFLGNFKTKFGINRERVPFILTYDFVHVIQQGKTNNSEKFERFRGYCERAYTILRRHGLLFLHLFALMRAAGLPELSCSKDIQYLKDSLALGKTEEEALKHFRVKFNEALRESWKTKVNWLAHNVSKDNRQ
Series [16] in a line: Half life in athymic nude mouse at 10 mg/kg, iv. Type of series: ADME, organism-based. Details: dose 10 mg/kg, route intravenous. The following applies: in vivo. The method, boiled down: as §1
The subject of series [17] is Mus musculus. The series is described as follows: In vivo inhibition of mTORC1-mediated phosphorylation of pS6 at (serine 240/244) in human PC3 cells xenografted into athymic nude mouse at 100 mg/kg, po after 4 hrs by Western blotting analysis relative to control. The following applies: PC-3, 4 h. Type of series: functional. Put shortly:
as §3

Series [18] relates to Mus musculus. The series is described as follows: In vivo inhibition of mTORC2-mediated phosphorylation of AKT at serine 473 in human MCF7 cells xenografted into athymic nude mouse at 100 mg/kg, po after 16 hrs by Western blotting analysis relative to control. Type of series: functional. The settings on record: MCF7, 16 h. The method, boiled down:
as §2

In series [19] the target is Vascular endothelial growth factor receptor 1 (Homo sapiens, UniProt P17948). The experiment in a line: Inhibition of FLT1 (unknown origin).
Vascular endothelial growth factor receptor 1, sequence (P17948 whole entry): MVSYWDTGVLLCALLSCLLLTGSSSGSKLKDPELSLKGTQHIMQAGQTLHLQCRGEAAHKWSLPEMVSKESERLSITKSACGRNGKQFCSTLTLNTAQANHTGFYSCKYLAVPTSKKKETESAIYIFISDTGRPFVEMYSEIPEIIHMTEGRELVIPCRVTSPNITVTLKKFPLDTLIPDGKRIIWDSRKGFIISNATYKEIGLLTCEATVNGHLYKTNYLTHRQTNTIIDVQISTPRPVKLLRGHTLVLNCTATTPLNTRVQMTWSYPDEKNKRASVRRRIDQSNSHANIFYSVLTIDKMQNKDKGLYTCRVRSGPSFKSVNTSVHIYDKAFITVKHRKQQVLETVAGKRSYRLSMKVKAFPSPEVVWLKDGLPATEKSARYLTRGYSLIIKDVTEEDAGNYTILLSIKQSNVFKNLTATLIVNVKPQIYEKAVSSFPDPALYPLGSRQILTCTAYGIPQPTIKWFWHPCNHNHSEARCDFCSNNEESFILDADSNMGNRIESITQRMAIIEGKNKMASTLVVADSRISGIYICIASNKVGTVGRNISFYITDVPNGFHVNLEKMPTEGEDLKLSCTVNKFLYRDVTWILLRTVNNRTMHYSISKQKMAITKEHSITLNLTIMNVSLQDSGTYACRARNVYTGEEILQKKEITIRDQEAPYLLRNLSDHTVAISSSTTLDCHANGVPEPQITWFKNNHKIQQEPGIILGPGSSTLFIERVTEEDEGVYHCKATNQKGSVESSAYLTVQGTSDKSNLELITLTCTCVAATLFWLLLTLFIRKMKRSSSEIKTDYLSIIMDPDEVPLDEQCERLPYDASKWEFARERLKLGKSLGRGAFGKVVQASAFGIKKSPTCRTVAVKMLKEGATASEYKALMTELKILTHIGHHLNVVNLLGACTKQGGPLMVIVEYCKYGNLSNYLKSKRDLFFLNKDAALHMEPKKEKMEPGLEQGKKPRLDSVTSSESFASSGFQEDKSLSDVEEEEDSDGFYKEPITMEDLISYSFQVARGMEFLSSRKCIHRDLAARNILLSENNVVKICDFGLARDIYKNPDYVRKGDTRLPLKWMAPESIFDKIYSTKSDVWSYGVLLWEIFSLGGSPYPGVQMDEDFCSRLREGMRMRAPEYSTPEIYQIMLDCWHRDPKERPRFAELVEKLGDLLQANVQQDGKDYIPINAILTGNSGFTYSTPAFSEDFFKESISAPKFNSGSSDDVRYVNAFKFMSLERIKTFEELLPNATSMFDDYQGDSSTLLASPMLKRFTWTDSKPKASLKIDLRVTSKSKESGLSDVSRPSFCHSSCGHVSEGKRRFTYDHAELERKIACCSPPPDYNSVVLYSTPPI
Series [20] is described as follows: Clearance in CD rat at 3 mg/kg, iv. Type of series: ADME, organism-based. Details: dose 3 mg/kg, route intravenous. The settings on record: in vivo. The method, boiled down:
as §1

Series [21] in a line: Drug uptake in tumor of athymic mouse xenografted with human MCF7 cells at 100 mg/kg, po after 4 hrs. Type of series: ADME, organism-based, Neoplasm. Details: dose 100 mg/kg, route oral. The following applies: read-out: Drug uptake.
Series [22] is described as follows: Cmax in CD rat at 3 mg/kg, po. The series is classed as ADME, organism-based. Details: dose 3 mg/kg, route oral. The following applies: in vivo. Put shortly:
as §1

For series [23], the system named is Mus musculus. The experiment in a line: In vivo inhibition of mTORC1-mediated phosphorylation of p70S6K at […] in human MCF7 cells xenografted into athymic nude mouse at 100 mg/kg, po after 4 hrs by Western blotting analysis relative to control. Type of series: functional. The settings on record: MCF7, 4 h. Put shortly: as §2
Series [24] addresses Phosphatidylinositol 4,5-bisphosphate 3-kinase catalytic subunit gamma isoform (Homo sapiens, UniProt P48736). The experiment in a line: Inhibition of PI3Kgamma (unknown origin).

Phosphatidylinositol 4,5-bisphosphate 3-kinase catalytic subunit alpha isoform, sequence (P42336 whole entry, canonical isoform): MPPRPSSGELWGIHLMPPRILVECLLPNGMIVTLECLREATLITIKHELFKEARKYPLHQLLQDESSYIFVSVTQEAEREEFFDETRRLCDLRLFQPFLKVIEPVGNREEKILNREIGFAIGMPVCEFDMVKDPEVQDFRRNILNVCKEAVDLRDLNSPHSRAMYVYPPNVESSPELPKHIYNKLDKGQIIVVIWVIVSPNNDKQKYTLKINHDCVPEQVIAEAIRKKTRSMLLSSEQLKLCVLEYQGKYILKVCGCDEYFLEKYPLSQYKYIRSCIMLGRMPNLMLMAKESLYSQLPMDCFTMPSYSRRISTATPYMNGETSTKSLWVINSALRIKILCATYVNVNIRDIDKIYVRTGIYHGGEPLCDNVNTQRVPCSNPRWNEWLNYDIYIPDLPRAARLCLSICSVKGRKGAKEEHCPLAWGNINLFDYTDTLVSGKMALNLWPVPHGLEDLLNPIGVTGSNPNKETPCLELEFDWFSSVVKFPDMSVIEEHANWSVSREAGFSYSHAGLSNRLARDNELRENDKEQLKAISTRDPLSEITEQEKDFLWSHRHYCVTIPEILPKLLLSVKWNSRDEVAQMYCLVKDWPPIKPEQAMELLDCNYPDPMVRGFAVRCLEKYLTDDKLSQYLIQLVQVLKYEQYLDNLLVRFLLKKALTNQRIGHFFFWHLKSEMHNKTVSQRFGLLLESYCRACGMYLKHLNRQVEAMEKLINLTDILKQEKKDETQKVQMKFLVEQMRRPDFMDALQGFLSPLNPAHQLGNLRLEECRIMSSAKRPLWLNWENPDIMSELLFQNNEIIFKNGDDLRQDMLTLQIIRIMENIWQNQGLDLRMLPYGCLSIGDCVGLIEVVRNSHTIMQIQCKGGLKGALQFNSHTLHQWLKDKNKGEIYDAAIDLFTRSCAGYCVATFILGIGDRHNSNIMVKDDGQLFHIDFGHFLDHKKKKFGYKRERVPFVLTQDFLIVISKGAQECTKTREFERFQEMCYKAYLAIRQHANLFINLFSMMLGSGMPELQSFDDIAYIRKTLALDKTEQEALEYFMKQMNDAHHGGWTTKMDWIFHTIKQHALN
Phosphatidylinositol 4,5-bisphosphate 3-kinase catalytic subunit gamma isoform, sequence (P48736 whole entry, canonical isoform): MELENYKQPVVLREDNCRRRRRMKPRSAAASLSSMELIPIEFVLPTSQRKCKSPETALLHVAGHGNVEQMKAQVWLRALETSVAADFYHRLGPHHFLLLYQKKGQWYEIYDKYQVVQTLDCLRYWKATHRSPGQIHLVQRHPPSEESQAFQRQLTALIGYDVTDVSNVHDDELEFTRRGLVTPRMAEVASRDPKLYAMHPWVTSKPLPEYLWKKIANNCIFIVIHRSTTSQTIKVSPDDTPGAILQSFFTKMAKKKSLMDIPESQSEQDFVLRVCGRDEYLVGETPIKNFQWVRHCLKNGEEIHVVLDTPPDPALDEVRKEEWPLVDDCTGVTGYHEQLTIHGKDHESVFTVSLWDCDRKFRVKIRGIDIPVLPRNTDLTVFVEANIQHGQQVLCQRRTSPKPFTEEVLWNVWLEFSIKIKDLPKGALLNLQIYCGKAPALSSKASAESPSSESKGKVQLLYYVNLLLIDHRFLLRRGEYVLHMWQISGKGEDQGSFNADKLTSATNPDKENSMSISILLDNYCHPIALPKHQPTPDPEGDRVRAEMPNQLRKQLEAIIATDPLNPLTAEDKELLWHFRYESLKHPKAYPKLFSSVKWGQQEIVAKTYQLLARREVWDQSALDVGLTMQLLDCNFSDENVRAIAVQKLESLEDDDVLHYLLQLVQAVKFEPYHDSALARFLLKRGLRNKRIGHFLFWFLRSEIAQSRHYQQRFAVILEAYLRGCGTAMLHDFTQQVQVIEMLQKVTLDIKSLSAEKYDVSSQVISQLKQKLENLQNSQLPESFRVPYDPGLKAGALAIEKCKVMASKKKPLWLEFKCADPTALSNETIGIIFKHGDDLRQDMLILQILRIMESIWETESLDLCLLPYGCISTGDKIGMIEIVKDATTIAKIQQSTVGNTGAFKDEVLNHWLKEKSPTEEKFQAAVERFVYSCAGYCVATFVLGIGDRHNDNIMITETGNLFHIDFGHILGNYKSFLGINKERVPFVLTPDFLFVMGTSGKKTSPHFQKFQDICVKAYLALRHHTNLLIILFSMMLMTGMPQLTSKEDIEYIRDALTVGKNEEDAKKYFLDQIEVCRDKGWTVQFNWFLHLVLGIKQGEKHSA

`Cc1c(C(=O)N2CCOc3ccc(-c4ccc(N)nc4)cc3C2)ccc(S(C)(=O)=O)c1F`: in [1], the AUC(0-inf) amounted to 0.952 µM·h. For the same compound, the inhibition in vivo at 100 mg/kg in the series with Mus musculus [2] was 6%; in the series with Mus musculus [8], 94%; with Mus musculus [10], 36%; with Mus musculus [11], -19%; in the series on Mus musculus [12], 71%; with Mus musculus [13], 36%. Further, the inhibition in vivo at 100 mg/kg in the series on Mus musculus [14] was 92%; in the series with Mus musculus [17], 90%; with Mus musculus [18] it was 69%; in the series on Mus musculus [23], 85%. The clearance is 45.8 mL/min/kg in [3] and 21.2 mL/min/kg in series [20]. For the same compound, the IC50 in series [4] is 8.83 µM; in series [5] it was above 3 µM; in series [15], above 5 µM; in series [19] it was above 3.5 µM; in series [24], above 5 µM. Besides, the Activity with Mus musculus [6] was 2.8%. Moreover, the solubility kinetic in series [7] stood at 232 µM (≈ 106 µg/mL). Moreover, the concentration at 4 h in series [9] was 30.1 µM; in series [21] it was 35.9 µM. Further, in series [16], the half-life was 1.35 h. In [22], the Cmax is 0.707 µM.
